Active and inactive are the calls of the source. The rule behind the calls is not given here.
Tests used:
[1] = target: Mitogen-activated protein kinase 1 (Homo sapiens, UniProt P28482); test: Inhibition of ERK2 (unknown origin) using […] as substrate after 40 mins by ADP-Glo luminescence assay
[2] = tested on: HCT-116; test: Antitumor activity against human HCT116 cells xenografted in Balb/c nude mouse assessed as tumor growth inhibition at 50 mg/kg, po qd for 30 days and measured every 3 days by calliper method relative to control; type: functional; settings: HCT-116, po, read-out: TGI
In short: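 Nude mice bearing HCT-116 xenografts; test article given as hydrochloride salt, 50 mg/kg orally once daily for 30 days; efficacy expressed as percent tumor growth inhibition.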

[3] = target: Mitogen-activated protein kinase 3 (Homo sapiens, UniProt P27361); test: Inhibition of ERK1 (unknown origin) using […] as substrate after 40 mins by ADP-Glo luminescence assay
[4] = tested on: HCT-116; test: Antiproliferative activity against human HCT116 cells after 72 hrs by MTT assay; type: functional, cell-based; settings: HCT-116, 72 h
[5] = tested on: WM 266-4; test: Antiproliferative activity against human WM266.4 cells after 72 hrs by MTT assay; type: functional, cell-based; settings: WM 266-4, 72 h
[6] = tested on: SW626; test: Antiproliferative activity against human SW626 cells after 72 hrs by MTT assay; type: functional, cell-based; settings: SW626, 72 h
[7] = tested on: COLO 205; test: Antiproliferative activity against human COLO205 cells after 72 hrs by MTT assay; type: functional, cell-based; settings: COLO 205, 72 h
[8] = tested on: NCM460; test: Cytotoxicity against human NCM460 cells assessed as reduction in cell viability at 10000 nM after 72 hrs by MTT assay; type: cell-based; settings: ncm460, 72 h, 10 µM
[9] = tested on: HCT-116; test: Induction of apoptosis in human HCT116 cells assessed as early apoptotic cells at 1 uM after 72 hrs by annexin V-FITC and propidium iodide staining based flow cytometric analysis (reference value: 3.88%); type: functional
In short: (§1)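 HCT116 cells treated with compound, PI-stained, and analysed for apoptosis by flow cytometry; means ± SD of three independent experiments, each condition in triplicate.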

[10] = tested on: HCT-116; test: Induction of apoptosis in human HCT116 cells assessed as late apoptotic cells at 1 uM after 72 hrs by annexin V-FITC and propidium iodide staining based flow cytometric analysis (reference value: 1.20%); type: functional; in short: as §1
[11] = tested on: HCT-116; test: Induction of apoptosis in human HCT116 cells assessed as necrotic cells at 1 uM after 72 hrs by annexin V-FITC and propidium iodide staining based flow cytometric analysis (reference value: 0.21%); type: functional; in short: as §1
[12] = tested on: HCT-116; test: Induction of apoptosis in human HCT116 cells assessed as viable cells at 1 uM after 72 hrs by annexin V-FITC and propidium iodide staining based flow cytometric analysis (reference value: 94.3%); type: functional; settings: HCT-116, 72 h, read-out: Activity; in short: as §1
[13] = tested on: HCT-116; test: Cell cycle arrest in human HCT116 cells assessed as accumulation at G0/G1 phase at 1 uM after 72 hrs by annexin V-FITC and propidium iodide staining based flow cytometric analysis (reference value: 44.3%); type: functional
[14] = tested on: HCT-116; test: Cell cycle arrest in human HCT116 cells assessed as accumulation at G2/M phase at 1 uM after 72 hrs by annexin V-FITC and propidium iodide staining based flow cytometric analysis (reference value: 43.5%); type: functional
[15] = Toxicity against Balb/c nude mouse xenografted with human HCT116 cells assessed as reduction in body weight at 50 mg/kg, po qd for 30 days and measured every 3 days; type: organism-based; settings: in vivo
In short: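 HCT-116 xenograft nude mice dosed at 50 mg/kg orally once daily for 30 days; body weight recorded every 3 days.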

[16] = tested on: K562; test: Antiproliferative activity against human K562 cells after 72 hrs by MTT assay; type: functional, cell-based; settings: K562, 72 h
[17] = Half life in Sprague-Dawley rat at 50 mg/kg, po by LC/MS/MS analysis; type: ADME, organism-based; settings: in vivo
In short: (§2)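 Sprague-Dawley rats dosed intravenously at 5 mg/kg or orally at 50 mg/kg; pharmacokinetic parameters derived from the plasma concentration data.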

[18] = Cmax in Sprague-Dawley rat at 50 mg/kg, po by LC/MS/MS analysis; type: ADME, organism-based; design: dose 50 mg/kg, route oral; settings: in vivo; in short: as §2
[19] = AUC (0 to t) in Sprague-Dawley rat at 50 mg/kg, po by LC/MS/MS analysis; type: ADME, organism-based; settings: in vivo; in short: as §2
[20] = MRT (0 to t) in Sprague-Dawley rat at 50 mg/kg, po by LC/MS/MS analysis; type: ADME, organism-based; settings: in vivo; in short: as §2
[21] = Oral bioavailability in Sprague-Dawley rat at 50 mg/kg by LC/MS/MS analysis; type: ADME, organism-based; settings: in vivo; in short: as §2
[22] = tested on: HCT-116; test: Induction of apoptosis in human HCT116 cells assessed as increase in condense bright apoptotic nuclei formation at 1 uM by Hoechst 33258 staining-based assay; type: functional, cell-based
In short: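 After compound incubation, HCT116 cells stained with Hoechst 33258 and examined for condensed, bright apoptotic nuclei; n=3 per group.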

[23] = target: T1, Mitogen-activated protein kinase; ERK1/ERK2 (Homo sapiens) (UniProt P27361+P28482); test: Inhibition of ERK1/2 phosphorylation at Thr202/Tyr204 residues in human HCT116 cells by Western blot analysis; type: cell-based
In short: (§3)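 Phosphorylation of ERK1/2 and RSK in HCT116 cells measured by western blot over a range of compound concentrations; means ± SD of three independent experiments, each condition run in triplicate.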

[24] = target: T1, Mitogen-activated protein kinase; ERK1/ERK2 (Homo sapiens); test: Inhibition of ERK1/2 in human HCT116 cells assessed as reduction in RSK phosphorylation at Thr359/Ser363 residues by Western blot analysis; type: cell-based; in short: as §3

Mitogen-activated protein kinase 3, sequence (P27361 whole entry): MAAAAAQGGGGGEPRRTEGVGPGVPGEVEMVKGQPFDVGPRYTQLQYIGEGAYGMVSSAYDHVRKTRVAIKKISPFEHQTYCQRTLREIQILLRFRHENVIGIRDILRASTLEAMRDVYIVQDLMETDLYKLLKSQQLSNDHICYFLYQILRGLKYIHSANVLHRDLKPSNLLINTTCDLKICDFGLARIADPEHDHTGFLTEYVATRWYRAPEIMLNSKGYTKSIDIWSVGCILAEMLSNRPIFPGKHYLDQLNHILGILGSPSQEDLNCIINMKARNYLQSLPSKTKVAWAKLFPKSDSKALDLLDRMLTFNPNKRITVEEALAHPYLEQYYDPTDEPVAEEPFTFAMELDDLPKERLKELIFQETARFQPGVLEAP
Mitogen-activated protein kinase 1, sequence (P28482 whole entry): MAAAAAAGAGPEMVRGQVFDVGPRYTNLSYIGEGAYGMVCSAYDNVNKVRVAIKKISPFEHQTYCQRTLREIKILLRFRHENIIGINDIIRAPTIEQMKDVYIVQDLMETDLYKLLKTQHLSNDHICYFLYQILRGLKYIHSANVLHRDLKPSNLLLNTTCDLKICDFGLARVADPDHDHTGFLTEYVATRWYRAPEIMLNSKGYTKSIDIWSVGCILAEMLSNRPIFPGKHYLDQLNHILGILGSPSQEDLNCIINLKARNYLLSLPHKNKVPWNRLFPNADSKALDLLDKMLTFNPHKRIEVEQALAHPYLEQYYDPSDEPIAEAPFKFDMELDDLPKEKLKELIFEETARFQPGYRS
T1 sequence (P27361 whole entry, looked up): as the sequence (P27361 whole entry) above
T1 sequence (P28482 whole entry, looked up): as the sequence (P28482 whole entry) above

O=C1c2cc(-c3ccnc(Nc4ncco4)n3)ccc2CN1C(CO)c1cccc(Cl)c1 (configuration not stated)
IC50 [1]: 93.3 nM

O=C1c2cc(-c3ccnc(NC4CCOCC4)n3)ccc2CN1Cc1ccc(Cl)c(F)c1
IC50 [1]: 17.8 nM

O=C1c2cc(-c3ccnc(NC4CCOCC4)n3)ccc2CN1C(CO)c1cccc(Cl)c1 (configuration not stated) [listing 1 of 2 here]
inhibition in vivo at 50 mg/kg [2]: 71%
IC50 [1]: 0.7 nM
IC50 [3]: 1.5 nM
IC50 [4]: 155 nM
IC50 [5]: 260 nM
IC50 [6]: 247 nM
IC50 [7]: 194 nM
Activity [8]: Non-Toxic
Activity [9]: 27.7%
Activity [10]: 10.4%
Activity [11]: 0.12%
viability at 1 µM [12]: 61.3%
Activity [13]: 58%
Activity [14]: 29.5%
Activity [15]: Non-Toxic
IC50 [16]: 3190 nM

Cn1cc(Nc2nccc(-c3ccc4c(c3)C(=O)N([C@H](CO)c3cccc(Cl)c3)C4)n2)cn1
IC50 [1]: 1.1 nM

Cc1cccc(CN2Cc3ccc(-c4ccnc(Nc5ccnn5C)n4)cc3C2=O)n1
IC50 [1]: > 1000 nM

O=C1c2cc(-c3ccnc(Nc4ccc(F)cc4)n3)ccc2CN1Cc1cccc(Cl)c1
IC50 [1]: > 1000 nM

Cn1cc(Nc2nccc(-c3ccc4c(c3)C(=O)N(C(CO)c3cccc(Cl)c3)C4)n2)cn1 (configuration not stated)
IC50 [1]: 1.2 nM
IC50 [3]: 4.1 nM
IC50 [4]: 201 nM
IC50 [5]: 211 nM
IC50 [6]: 206 nM
IC50 [7]: 227 nM
Activity [8]: Non-Toxic
IC50 [16]: 3820 nM

Cn1nccc1Nc1nccc(-c2ccc3c(c2)C(=O)N(Cc2cccnc2)C3)n1
IC50 [1]: > 1000 nM

O=C1c2cc(-c3ccnc(Nc4nccs4)n3)ccc2CN1C(CO)c1cccc(Cl)c1 (configuration not stated)
IC50 [1]: 22.3 nM

O=C1c2cc(-c3ccnc(NC4CCOCC4)n3)ccc2CN1[C@H](CO)c1cccc(Cl)c1
IC50 [1]: 0.8 nM

O=C1c2cc(-c3ccnc(NC4CCOCC4)n3)ccc2CN1C(CO)c1ccc(Cl)cc1 (configuration not stated)
IC50 [1]: 30.4 nM

Cl.O=C1c2cc(-c3ccnc(NC4CCOCC4)n3)ccc2CN1C(CO)c1cccc(Cl)c1 (configuration not stated)
half-life [17]: 3.6 h
Cmax [18]: 1920 ng/mL
AUC(0-t) [19]: 8380 ng·h/mL
MRT last [20]: 3.4 h
bioavailability [21]: 22.5%

O=C1c2cc(-c3ccnc(NCCO)n3)ccc2CN1C(CO)c1cccc(Cl)c1 (configuration not stated)
IC50 [1]: 17.6 nM

O=C1c2cc(-c3ccnc(NC4CCOCC4)n3)ccc2CN1[C@@H](CO)c1cccc(Cl)c1
IC50 [1]: 201 nM

O=C1c2cc(-c3ccnc(NC4CCC(O)CC4)n3)ccc2CN1C(CO)c1cccc(Cl)c1 (configuration not stated)
IC50 [1]: 2.7 nM

O=C1c2cc(-c3ccnc(NC4CCNCC4)n3)ccc2CN1C(CO)c1cccc(Cl)c1 (configuration not stated)
IC50 [1]: > 1000 nM

Cn1ccc(Nc2nccc(-c3ccc4c(c3)C(=O)N(C(CO)c3cccc(Cl)c3)C4)n2)n1 (configuration not stated)
IC50 [1]: 25.6 nM

Cn1nccc1Nc1nccc(-c2ccc3c(c2)C(=O)N(Cc2ccc(Cl)c(F)c2)C3)n1
IC50 [1]: 5.6 nM

Cn1nccc1Nc1nccc(-c2ccc3c(c2)C(=O)N(Cc2cccc(Cl)c2)C3)n1
IC50 [1]: 3.5 nM
IC50 [16]: 2870 nM

O=C1c2cc(-c3ccnc(NC4CCOCC4)n3)ccc2CN1C(CO)c1cccc(Cl)c1 (configuration not stated) [listing 2 of 2 here]
Activity [22]: Active
inhibition [23]: Dose-dependent effect
inhibition [24]: Dose-dependent effect

Cn1cc(Nc2nccc(-c3ccc4c(c3)C(=O)N([C@@H](CO)c3cccc(Cl)c3)C4)n2)cn1
IC50 [1]: 633 nM

Cn1cc(Nc2nccc(-c3ccc4c(c3)C(=O)N(Cc3cccc(Cl)c3)C4)n2)cn1
IC50 [1]: 3.6 nM
IC50 [3]: 21 nM
IC50 [4]: 148 nM
IC50 [5]: 174 nM
IC50 [6]: 209 nM
IC50 [7]: 204 nM
IC50 [16]: 2740 nM

Cl.O=C1c2cc(-c3ccnc(NC4CCOCC4)n3)ccc2CN1Cc1cccc(Cl)c1
half-life [17]: 0.37 h
Cmax [18]: 747 ng/mL
AUC(0-t) [19]: 1280 ng·h/mL
MRT last [20]: 1.2 h
bioavailability [21]: 6.9%

O=C1c2cc(-c3ccnc(NC4CCOCC4)n3)ccc2CN1Cc1ccc(F)c(Cl)c1
IC50 [1]: 2.9 nM

O=C1c2cc(-c3ccnc(NC4CCCCC4)n3)ccc2CN1C(CO)c1cccc(Cl)c1 (configuration not stated)
IC50 [1]: 7.2 nM

O=C1c2cc(-c3ccnc(NC4CCOCC4)n3)ccc2CN1C(CO)c1ccc(Cl)c(Cl)c1 (configuration not stated)
IC50 [1]: 3.1 nM

Cn1nccc1Nc1nccc(-c2ccc3c(c2)C(=O)N(Cc2ccccn2)C3)n1
IC50 [1]: > 1000 nM

O=C1c2cc(-c3ccnc(NC4CCOCC4)n3)ccc2CN1Cc1ccc(Cl)cc1
IC50 [1]: 35.6 nM

Cn1nccc1Nc1nccc(-c2ccc3c(c2)C(=O)N(C(CO)c2cccc(Cl)c2)C3)n1 (configuration not stated)
IC50 [1]: 1.9 nM
IC50 [3]: 3.6 nM
IC50 [4]: 251 nM
IC50 [5]: 217 nM
IC50 [6]: 252 nM
IC50 [7]: 252 nM
IC50 [16]: 2930 nM

O=C1c2cc(-c3ccnc(NCCCO)n3)ccc2CN1C(CO)c1cccc(Cl)c1 (configuration not stated)
IC50 [1]: 38.4 nM

O=C1c2cc(-c3ccnc(NC4CCNC4)n3)ccc2CN1C(CO)c1cccc(Cl)c1 (configuration not stated)
IC50 [1]: > 1000 nM

O=C1c2cc(-c3ccnc(NC4CCOCC4)n3)ccc2CN1Cc1cccc(Cl)c1
IC50 [1]: 1.6 nM
IC50 [3]: 3.3 nM
IC50 [4]: 150 nM
IC50 [5]: 220 nM
IC50 [6]: 255 nM
IC50 [7]: 170 nM
IC50 [16]: 1550 nM

O=C1c2cc(-c3ccnc(Nc4ccncc4)n3)ccc2CN1Cc1cccc(Cl)c1
IC50 [1]: 36.3 nM

Cn1nnnc1Nc1nccc(-c2ccc3c(c2)C(=O)N(C(CO)c2cccc(Cl)c2)C3)n1 (configuration not stated)
IC50 [1]: 19.8 nM

CC(C)Nc1nccc(-c2ccc3c(c2)C(=O)N(C(CO)c2cccc(Cl)c2)C3)n1 (configuration not stated)
IC50 [1]: 11.2 nM

O=C1c2cc(-c3ccnc(NC4CCOC4)n3)ccc2CN1C(CO)c1cccc(Cl)c1 (configuration not stated)
IC50 [1]: 5.4 nM

Source: ChEMBL document CHEMBL4422627, “Discovery of potent, orally bioavailable ERK1/2 inhibitors with isoindolin-1-one structure by structure-based drug design” (Eur J Med Chem, 2019)
